Measured values reported in publication PMC3142331 (Molecular cell, 2011).

What was measured:
[1] = target: Mce-V372Y/C383Y (Mus musculus, UniProt O55236, C383Y/V372Y); assay: fluorescence polarization binding; settings: pH 7.0, 23°C
[2] = tested on: Mce F367N; assay: fluorescence polarization binding; design: species or system mouse; settings: pH 7.0, 23°C; versus wild-type
Outline: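 N-terminally fluorescein-labelled 11-aa CTD peptide (phosphorylated at central Ser2 and Ser5) was titrated with increasing concentrations of E. coli-expressed recombinant Mce protein, wild-type or mutant. Polarization was read at 23°C, pH 7.0, and Kd was derived from the binding curves. Three independent experiments were run in triplicate; error is one standard deviation.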

Sequence of Mce-V372Y/C383Y (O55236 227-567 V372Y/C383Y): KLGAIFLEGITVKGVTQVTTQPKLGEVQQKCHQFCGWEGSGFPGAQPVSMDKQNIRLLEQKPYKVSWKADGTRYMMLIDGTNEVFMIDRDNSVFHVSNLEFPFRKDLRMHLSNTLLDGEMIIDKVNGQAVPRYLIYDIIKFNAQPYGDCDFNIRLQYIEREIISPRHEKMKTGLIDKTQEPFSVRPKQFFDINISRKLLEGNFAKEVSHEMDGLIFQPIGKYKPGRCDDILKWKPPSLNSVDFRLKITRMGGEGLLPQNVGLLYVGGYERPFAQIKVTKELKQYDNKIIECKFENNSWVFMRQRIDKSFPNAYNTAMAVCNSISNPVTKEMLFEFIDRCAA

How did the “increase in Kd compared to wild-type Mce” value [1] turn out when `C[C@@H](O)[C@H](NC(=O)[C@@H]1CCCN1C(=O)[C@H](CO)NC(=O)c1ccc2c(c1)C(=O)OC21c2ccc(O)cc2Oc2cc(O)ccc21)C(=O)N[C@@H](COP(=O)(O)O)C(=O)N1CCC[C@H]1C(=O)N[C@@H](CO)C(=O)N[C@@H](Cc1ccc(O)cc1)C(=O)N[C@@H](COP(=O)(O)O)C(=O)N1CCC[C@H]1C(=O)N[C@H](C(=O)N[C@@H](CO)C(=O)O)[C@@H](C)O` [Fluor-S2P3T4S5PP6S7Y1S2PP3T4S5] was run?
The value was 4 fold.

And the “effect of mutation on binding” value [2]?
Its value is “No effect in binding was observed”.
